{"source": "ChEMBL document CHEMBL4673249", "about": "“Anticancer Effects of Honokiol via Mitochondrial Dysfunction Are Strongly Enhanced by the Mitochondria-Targeting Carrier Berberine” (J Med Chem, 2020)", "key": {"[1]": {"tested_on": "PC-3", "assay": "Induction of morphological changes in human PC3 cells assessed as accumulation of cytoplasmic vacuoles at 4 uM after 24 hrs by optical microscopic method", "assay_type": "functional, cell-based", "how_it_was_run": "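Cells grown at 37 °C, 5% CO2 in media with 10% FBS and penicillin/streptomycin, then treated with compound. Cytoplasmic vacuoles judged by optical microscopy. Time course at 4 μM, or 10 h exposure across increasing concentrations.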"}, "[2]": {"tested_on": "HepG2", "assay": "Induction of apoptosis in human HepG2 cells assessed as late apoptotic cells at 2 uM after 24 hrs by annexin V/propidium iodide staining based flow cytometric analysis (reference value: 3.22%)", "assay_type": "functional"}, "[3]": {"tested_on": "HT-29", "assay": "Antiproliferative activity against human HT29 cells assessed as reduction in cell viability after 48 hrs by MTT assay", "assay_type": "functional, cell-based", "conditions": "HT-29, 48 h", "how_it_was_run": "(§1)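 Cell lines grown at 37 °C in 5% CO2: A2780, A549, HL7702 and PC3 in RPMI 1640; HT29 in McCoy's 5A; HepG2 and PANC-1 in DMEM; all media with 10% FBS and penicillin/streptomycin. Cells seeded and left overnight, then exposed to compound for 48 h. MTT (5 mg/mL solution) added for 4 h at 37 °C, formazan dissolved in DMSO, absorbance read at 570 nm. IC50 taken from viability; run in triplicate.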"}, "[4]": {"tested_on": "HepG2", "assay": "Induction of apoptosis in human HepG2 cells assessed as necrotic cells at 4 uM after 24 hrs in presence of z-VAD-fmk by annexin V/propidium iodide staining based flow cytometric analysis (reference value: 0.12%)", "assay_type": "functional"}, "[5]": {"tested_on": "HepG2", "assay": "Induction of apoptosis in human HepG2 cells assessed as viable cells at 4 uM after 24 hrs in presence of z-VAD-fmk by annexin V/propidium iodide staining based flow cytometric analysis (reference value: 92.8%)", "assay_type": "functional", "conditions": "read-out: Activity"}, "[6]": {"tested_on": "HepG2", "assay": "Induction of morphological changes in human HepG2 cells assessed as accumulation of vacuoles at 3 uM after 24 hrs in presence of 3-MA by microscopic method", "assay_type": "functional, cell-based", "how_it_was_run": "(§2)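 HepG2 cells given 3 μM compound for 24 h with chloroquine (10 μM) or 3-methyladenine (1 mM). Vacuolization and viability examined, viability by MTT.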"}, "[7]": {"tested_on": "A549", "assay": "Induction of morphological changes in human A549 cells assessed as accumulation of cytoplasmic vacuoles at 4 uM after 24 hrs by optical microscopic method", "assay_type": "functional, cell-based"}, "[8]": {"tested_on": "HepG2", "assay": "Induction of apoptosis in human HepG2 cells assessed as decrease in pro-caspase 12 protein expression at 1 to 4 uM after 24 hrs by Western blot analysis", "assay_type": "functional, cell-based", "conditions": "dose 1-4 µM", "how_it_was_run": "(§3)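 HepG2 cells lysed in RIPA on ice for 20 min; protein measured by BCA. Lysates run on 10% SDS-PAGE and transferred to PVDF. Membranes blocked in 5% nonfat milk/TBST for 2 h, incubated with primary antibodies overnight at 4 °C, then HRP secondary antibody; bands detected by ECL.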"}, "[9]": {"tested_on": "HepG2", "assay": "Induction of mitochondrial morphological changes in human HepG2 cells assessed as dilation of mitochondria by measuring vacuoles at 3 uM measured up to 30 hrs […] by TEM analysis", "assay_type": "functional, cell-based", "conditions": "time hrs <=30", "how_it_was_run": "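HepG2 cells given 3 μM for 15 h or 30 h, then fixed in 2.5% glutaraldehyde at 4 °C overnight. Dehydrated through graded alcohols, embedded in resin and examined by transmission electron microscopy.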"}, "[10]": {"assay": "Drug localization n human HepG2 cells mitochondria by MitoTracker staining based confocal microscopic analysis", "assay_type": "ADME", "how_it_was_run": "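HepG2 cells in glass-bottom dishes were exposed to compound, then stained with 150 nM MitoTracker Red CMXRos for 20 min. Compound's own blue fluorescence imaged against the red mitochondrial signal by confocal microscopy.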"}, "[11]": {"tested_on": "PC-3", "assay": "Antiproliferative activity against human PC-3 cells assessed as reduction in cell viability after 48 hrs by MTT assay", "assay_type": "functional, cell-based", "conditions": "PC-3, 48 h", "how_it_was_run": "as §1"}, "[12]": {"tested_on": "HepG2", "assay": "Induction of mitochondrial dysfunction in human HepG2 cells assessed as decrease in mitochondrial membrane […] at 1 to 4 uM after 24 hrs by JC-1 staining based flow cytometric analysis", "assay_type": "functional, cell-based", "conditions": "dose 1-4 µM", "how_it_was_run": "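HepG2 cells in 6-well plates treated for 24 h at 37 °C, then trypsinized. Stained with JC-1 at a final 2.5 μg/mL for 30 min, washed three times, resuspended in PBS and read by flow cytometry.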"}, "[13]": {"tested_on": "HepG2", "assay": "Induction of ROS generation in human HepG2 cells after 24 hrs by DCFH-DA staining based flow cytometric analysis", "assay_type": "functional, cell-based", "how_it_was_run": "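HepG2 cells treated for the stated time, then loaded with 10 μM DCFH-DA in FBS-free medium for 30 min in the dark. Washed twice with PBS, trypsinized, pelleted at 1200 rpm for 5 min, resuspended in PBS and read by flow cytometry. Kit Rosup reagent served as positive agent.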"}, "[14]": {"tested_on": "HepG2", "assay": "Induction of apoptosis in human HepG2 cells assessed as late apoptotic cells at 1 uM after 24 hrs by annexin V/propidium iodide staining based flow cytometric analysis (reference value: 3.22%)", "assay_type": "functional"}, "[15]": {"tested_on": "HepG2", "assay": "Induction of autophagy in human HepG2 cells assessed as effect on LC3-2 protein expression at 3 uM after 24 hrs by Western blot analysis", "assay_type": "functional, cell-based", "how_it_was_run": "as §3"}, "[16]": {"tested_on": "A2780", "assay": "Antiproliferative activity against human A2780 cells assessed as reduction in cell viability after 48 hrs by MTT assay", "assay_type": "functional, cell-based", "conditions": "A2780, 48 h", "how_it_was_run": "as §1"}, "[17]": {"tested_on": "HepG2", "assay": "Induction of cell death in human HepG2 cells at 3 uM after 12 hrs by MTT assay", "assay_type": "functional, cell-based"}, "[18]": {"tested_on": "HepG2", "assay": "Induction of morphological changes in human HepG2 cells assessed as accumulation of vacuoles at 3 uM after 24 hrs in presence of CQ by microscopic method", "assay_type": "functional, cell-based", "how_it_was_run": "as §2"}, "[19]": {"tested_on": "HepG2", "assay": "Induction of apoptosis in human HepG2 cells assessed as accumulation of AIF in cytoplasm at 4 uM after 24 hrs by immunofluorescence assay", "assay_type": "functional, cell-based", "how_it_was_run": "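HepG2 cells in glass-bottom dishes given 4 μM for 24 h. Fixed in methanol:acetone (1:1) for 10 min, blocked with 5% BSA for 1 h at room temperature. Anti-AIF antibody applied overnight at 4 °C, then Alexa Fluor 594 secondary; nuclei stained with DAPI. Imaged by confocal microscopy.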"}, "[20]": {"tested_on": "HepG2", "assay": "Induction of apoptosis in human HepG2 cells assessed as increase in cleaved-caspase 8 protein expression at 1 to 4 uM after 24 hrs by Western blot analysis", "assay_type": "functional, cell-based", "conditions": "dose 1-4 µM", "how_it_was_run": "as §3"}, "[21]": {"tested_on": "HepG2 (Homo sapiens)", "assay": "Induction of morphological changes in human HepG2 cells assessed as accumulation of cytoplasmic vacuoles at 4 uM after 24 hrs by optical microscopic method"}, "[22]": {"tested_on": "HepG2", "assay": "Induction of mitochondrial morphological changes in human HepG2 cells assessed as dilation of mitochondria at 3 uM measured after 12 hrs by MitoTracker red CMXRos by confocal microscopic method", "assay_type": "functional, cell-based", "how_it_was_run": "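HepG2 cells stained with MitoTracker Red CMXRos; fluorescence and phase-contrast images taken by laser confocal microscopy.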"}, "[23]": {"tested_on": "HepG2", "assay": "Induction of cell death in human HepG2 cells at 3 uM after 24 hrs in presence of CQ by MTT assay", "assay_type": "functional, cell-based", "how_it_was_run": "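HepG2 cells given 3 μM for 24 h together with CQ (10 μM) or 3-MA (1 mM). Viability measured by MTT with absorbance read at 570 nm.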"}, "[24]": {"tested_on": "HepG2", "assay": "Induction of morphological changes in human HepG2 cells assessed as effect on number of vacuoles at 3 uM after 24 hrs in presence of z-VAD-fmk by microscopic analysis", "assay_type": "functional, cell-based", "how_it_was_run": "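HepG2 cells preincubated with or without z-VAD-fmk (20 μM, 2 h), then treated with 3 μM compound. Vacuole number and size judged from optical microscopy images.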"}}, "note": "Calls of active or inactive are those of the source. The rule behind the calls is not given here."}
{"molecule": "C=CCc1ccc(O)c(-c2ccc(OCCCCCc3c4[n+](cc5c(OC)c(OC)ccc35)CCc3cc5c(cc3-4)OCO5)c(CC=C)c2)c1.[I-]", "values": [{"measurement": "Activity", "setting": "[1]", "result": "Active"}, {"measurement": "Activity", "setting": "[2]", "result": 3.51, "unit": "%"}, {"measurement": "IC50", "setting": "[3]", "result": "> 5000", "unit": "nM"}, {"measurement": "Activity", "setting": "[4]", "result": 0.57, "unit": "%"}, {"measurement": "viability at 4 µM", "setting": "[5]", "result": 73, "unit": "%"}, {"measurement": "Activity", "setting": "[6]", "result": "Active"}, {"measurement": "Activity", "setting": "[7]", "result": "Active"}, {"measurement": "Activity", "setting": "[8]", "result": "Active"}, {"measurement": "Activity", "setting": "[9]", "result": "Active"}, {"measurement": "Drug uptake", "setting": "[10]", "result": "Active"}, {"measurement": "IC50", "setting": "[11]", "result": 2250, "unit": "nM"}, {"measurement": "Activity", "setting": "[12]", "result": "Active"}, {"measurement": "Activity", "setting": "[13]", "result": "Dose-dependent effect"}, {"measurement": "Activity", "setting": "[14]", "result": 3.21, "unit": "%"}, {"measurement": "Activity", "setting": "[15]", "result": "inactive"}, {"measurement": "IC50", "setting": "[16]", "result": 2220, "unit": "nM"}, {"measurement": "Activity", "setting": "[17]", "result": "Active"}, {"measurement": "Activity", "setting": "[18]", "result": "Active"}, {"measurement": "Activity", "setting": "[19]", "result": "Active"}, {"measurement": "Activity", "setting": "[20]", "result": "Active"}, {"measurement": "Activity", "setting": "[21]", "result": "Active"}, {"measurement": "Activity", "setting": "[22]", "result": "Active"}, {"measurement": "Activity", "setting": "[23]", "result": "Active"}, {"measurement": "Activity", "setting": "[24]", "result": "inactive"}]}
